{
  "source": "ChEMBL document CHEMBL2202986",
  "about": "“Guaianolide sesquiterpene lactones, a source to discover agents that selectively inhibit acute myelogenous leukemia stem and progenitor cells” (J Med Chem, 2012)",
  "key": {"[1]": {"test": "Toxicity in po dosed BALB/c mouse administered as single dose", "assay_type": "organism-based", "settings": "in vivo; call rule not given here", "procedure,_shortened": "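Oral gavage of aqueous solution at a single dose of 1000 mg/kg. Untreated and water-vehicle mice served as controls; 16 mice in total (8 male/8 female). Mice were sacrificed 1 week after dosing. Heart, liver, spleen, lung and kidney were formalin-fixed, paraffin-embedded, sectioned at 3 μm, H&E-stained, and examined for gross morphology.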"}, "[2]": {"test_system": "Mus musculus", "test": "Toxicity in BALB/c mouse assessed as pathological changes in kidney at 1000 mg/kg, po administered as single dose by hematoxylin-eosin staining method", "assay_type": "organism-based", "set-up": "dose 1000 mg/kg, route oral", "settings": "in vivo", "procedure,_shortened": "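BALB/c mice (16 in total, 8 male/8 female) were given aqueous DMAMCL by gavage as a single 1000 mg/kg dose or 500 mg/kg daily for seven doses. Water-only and untreated mice served as controls. One week later, tissues were fixed in 10% neutral-buffered formalin, embedded in paraffin, cut into 3 μm sections, stained with H&E and examined microscopically.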"}, "[3]": {"test_system": "Mus musculus", "test": "Toxicity in BALB/c mouse assessed as pathological changes in lung at 1000 mg/kg, po administered as single dose by hematoxylin-eosin staining method", "assay_type": "organism-based", "set-up": "dose 1000 mg/kg, route oral", "settings": "in vivo", "procedure,_shortened": "(§1)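 BALB/c mice, 16 in total (8 male, 8 female). DMAMCL was given by gavage as an aqueous solution, either 1000 mg/kg once or 500 mg/kg every day for seven doses. Controls were untreated and water-vehicle mice. Mice were killed 1 week after dosing. Heart, liver, spleen, lung and kidney were fixed in 10% neutral-buffered formalin, paraffin-embedded, cut into 3 μm sections, H&E-stained and examined microscopically for gross morphology.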"}, "[4]": {"test_system": "Mus musculus", "test": "Toxicity in BALB/c mouse assessed as pathological changes in spleen at 1000 mg/kg, po administered as single dose by hematoxylin-eosin staining method", "assay_type": "organism-based", "set-up": "dose 1000 mg/kg, route oral", "settings": "in vivo", "procedure,_shortened": "as §1"}, "[5]": {"test_system": "Mus musculus", "test": "Toxicity in BALB/c mouse assessed as pathological changes in liver at 1000 mg/kg, po administered as single dose by hematoxylin-eosin staining method", "assay_type": "organism-based", "set-up": "dose 1000 mg/kg, route oral", "settings": "in vivo", "procedure,_shortened": "as §1"}, "[6]": {"test": "Antitumor activity against mixed-lineage human leukemia cells xenografted in NOD/SCID mouse assessed as inhibition of cancer cell engrafting at 100 mg/kg, po qd administered every other day total of seven doses starting from 8 weeks post grafting measured on day 35", "assay_type": "functional"}, "[7]": {"test": "Oral bioavailability in mouse at 150 mg/kg", "assay_type": "ADME, organism-based", "settings": "in vivo"}, "[8]": {"test": "Antitumor activity against human leukemia stem/progenitor cells xenografted in NOD/SCID mouse assessed as survival time at 100 mg/kg, po qd administered every other day total of seven doses starting from 8 weeks post grafting (reference value: 43 days)", "assay_type": "functional", "procedure,_shortened": "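NOD/SCID mice were sublethally irradiated (280cGay), then 6−10 h later given primary AML M5 patient cells via tail vein in PBS. From 8 weeks postinoculation, aqueous solution was given orally at 100 mg/kg every other day for seven doses. Survival was followed, Kaplan−Meier, n = 6 per treated group and n = 7 untreated controls. Survivors at day 85 had bone marrow analysed for human CD45⁺CD33⁺ cells.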"}, "[9]": {"test": "Cmax in mouse at 100 mg/kg, iv", "assay_type": "ADME, organism-based", "set-up": "dose 100 mg/kg, route intravenous", "settings": "in vivo", "procedure,_shortened": "(§2)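 Male Kunming mice (20 2 g), fasted 12 h before dosing with water available, given DMAMCL as an aqueous solution iv (n = 5). Blood was drawn from the orbital veins at set times. DMAMCL and MCL in plasma were measured, and parameters were derived by a noncompartmental model.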"}, "[10]": {"test": "Total clearance in mouse at 100 mg/kg, iv", "assay_type": "ADME, organism-based", "set-up": "dose 100 mg/kg, route intravenous", "settings": "in vivo", "procedure,_shortened": "as §2"}, "[11]": {"test": "AUC (0 to infinity) in mouse at 100 mg/kg, iv", "assay_type": "ADME, organism-based", "set-up": "time infinity, dose 100 mg/kg, route intravenous", "settings": "plasma", "procedure,_shortened": "as §2"}, "[12]": {"test": "AUC (0 to t) in mouse at 100 mg/kg, iv", "assay_type": "ADME, organism-based", "set-up": "dose 100 mg/kg, route intravenous", "settings": "plasma", "procedure,_shortened": "as §2"}, "[13]": {"test_system": "Mus musculus", "test": "Volume of distribution in mouse at 150 mg/kg, po", "assay_type": "ADME, organism-based", "set-up": "dose 150 mg/kg, route oral", "settings": "in vivo", "procedure,_shortened": "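Male Kunming mice (20 2 g) were fasted 12 h with water available. An aqueous solution was dosed po (150 mg/kg) or iv (100 mg/kg), n = 5 per route. Blood was drawn from the orbital veins at set times to measure DMAMCL and released MCL. Parameters come from a noncompartmental model and are given as mean with SD.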"}, "[14]": {"test": "Half life in mouse at 150 mg/kg, po", "assay_type": "ADME, organism-based", "set-up": "dose 150 mg/kg, route oral", "settings": "in vivo", "procedure,_shortened": "(§3)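 Male Kunming mice (20 2 g), fasted 12 h before dosing with water available, given DMAMCL as an aqueous solution po (n = 5). Blood was drawn from the orbital veins at set times. Plasma DMAMCL and MCL were followed, and parameters came from noncompartmental analysis.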"}, "[15]": {"test": "Tmax in mouse at 150 mg/kg, po", "assay_type": "ADME, organism-based", "set-up": "dose 150 mg/kg, route oral", "settings": "in vivo", "procedure,_shortened": "as §3"}, "[16]": {"test": "Mean retention time (0 to t) in mouse at 150 mg/kg, po", "assay_type": "ADME, organism-based", "set-up": "dose 150 mg/kg, route oral", "settings": "in vivo", "procedure,_shortened": "as §3"}, "[17]": {"test": "AUC (0 to infinity) in mouse at 150 mg/kg, po", "assay_type": "ADME, organism-based", "set-up": "dose 150 mg/kg, route oral, time infinity", "settings": "plasma", "procedure,_shortened": "as §3"}, "[18]": {"test": "AUC (0 to t) in mouse at 150 mg/kg, po", "assay_type": "ADME, organism-based", "set-up": "dose 150 mg/kg, route oral", "settings": "plasma", "procedure,_shortened": "as §3"}, "[19]": {"test": "Drug degradation in HEPES buffer at pH 7.4 assessed as release of MCL", "assay_type": "physicochemical", "procedure,_shortened": "(§4)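 A 20 μL aliquot of prodrug solution was added to 980 μL HEPES buffer (pH 7.4, or below 5.0) and incubated at 37 °C. Samples were withdrawn over time, and prodrug and released parent were quantified by HPLC (mean, SD, n = 4).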"}, "[20]": {"test": "Drug degradation in HEPES buffer at pH <5 assessed as release of MCL", "assay_type": "physicochemical", "procedure,_shortened": "as §4"}, "[21]": {"test": "Cytotoxicity against human leukemia stem/progenitor cells assessed as viable CD34+ cells at 10 uM after 18 hrs by annexin-V labeling-based flow cytometry", "assay_type": "functional, CD34+ cell"}, "[22]": {"test": "Cytotoxicity against human leukemia stem/progenitor cells assessed as viable CD34+ cells at 5 uM after 18 hrs by annexin-V labeling-based flow cytometry", "assay_type": "functional, CD34+ cell", "procedure,_shortened": "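Primary leukemia cells from AML patient blood were treated for 18 h in serum-free IMDM, then stained with CD34-APC and CD38-PECy7 for 30 min. After washing in cold PBS, cells were labelled with Annexin-V–FITC/PI for 15 min at room temperature and read by flow cytometry. Viability of total and CD34⁺ cells was normalized to untreated controls (mean, SD).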"}, "[23]": {"test": "Cytotoxicity against human HL60/A cells after 18 hrs by annexin-V labeling-based flow cytometry", "assay_type": "functional, cell-based"}, "[24]": {"test_system": "HL-60", "test": "Cytotoxicity against human HL60 cells after 18 hrs by annexin-V labeling-based flow cytometry", "assay_type": "functional, cell-based", "settings": "HL-60, 18 h"}, "[25]": {"test": "Drug degradation in HEPES buffer at pH 7.4 assessed as release of MCL up to 8 hrs", "assay_type": "physicochemical", "settings": "pH 7.4, 8 h", "procedure,_shortened": "as §4"}, "[26]": {"test": "Cytotoxicity against human leukemia cells assessed as cell viability at 10 uM after 18 hrs by annexin-V labeling-based flow cytometry"}, "[27]": {"test_system": "Mus musculus", "test": "Toxicity in BALB/c mouse assessed as pathological changes in heart at 500 mg/kg, po administered every day for 7 days by hematoxylin-eosin staining method", "settings": "in vivo, 168 h"}, "[28]": {"test_system": "Mus musculus", "test": "Toxicity in BALB/c mouse assessed as pathological changes in kidney at 500 mg/kg, po administered every day for 7 days by hematoxylin-eosin staining method", "settings": "in vivo, 168 h"}, "[29]": {"test_system": "Mus musculus", "test": "Toxicity in BALB/c mouse assessed as pathological changes in spleen at 500 mg/kg, po administered every day for 7 days by hematoxylin-eosin staining method", "settings": "in vivo, 168 h"}},
  "data": [
    {"smiles": "CC1=C2CC[C@@](C)(O)[C@@H]2[C@H]2OC(=O)[C@@H](CN(C)C)[C@@H]2CC1.Cl", "note": "[DIMETHYLAMINOMICHELIOLIDE HYDROCHLORIDE]", "values": [
      {"measurement": "MTD", "setting": "[1]", "value": 1000, "unit": "mg/kg"},
      {"measurement": "Activity", "setting": "[2]", "value": "Non-toxic"},
      {"measurement": "Activity", "setting": "[3]", "value": "Non-toxic"},
      {"measurement": "Activity", "setting": "[4]", "value": "Non-toxic"},
      {"measurement": "Activity", "setting": "[5]", "value": "Non-toxic"},
      {"measurement": "inhibition in vivo at 100 mg/kg", "setting": "[6]", "value": 98.6, "unit": "%"},
      {"measurement": "bioavailability", "setting": "[7]", "value": 75, "unit": "%"},
      {"measurement": "Survival", "setting": "[8]", "value": 63, "unit": "days"},
      {"measurement": "Cmax", "setting": "[9]", "value": 92.9, "unit": "µg/mL"},
      {"measurement": "clearance", "setting": "[10]", "value": 37.7, "unit": "mL/min/kg"},
      {"measurement": "AUC(0-inf)", "setting": "[11]", "value": 44800, "unit": "ng·h/mL"},
      {"measurement": "AUC(0-t)", "setting": "[12]", "value": 43900, "unit": "ng·h/mL"},
      {"measurement": "Vd", "setting": "[13]", "value": 47.38, "unit": "L/kg"},
      {"measurement": "half-life", "setting": "[14]", "value": 9.82, "unit": "h"},
      {"measurement": "Tmax", "setting": "[15]", "value": 0.19, "unit": "h"},
      {"measurement": "MRT last", "setting": "[16]", "value": 8.85, "unit": "h"},
      {"measurement": "AUC(0-inf)", "setting": "[17]", "value": 50300, "unit": "ng·h/mL"},
      {"measurement": "AUC(0-t)", "setting": "[18]", "value": 49600, "unit": "ng·h/mL"},
      {"measurement": "Drug degradation", "setting": "[19]", "value": "Active"},
      {"measurement": "Drug degradation", "setting": "[20]", "value": "Not Active"},
      {"measurement": "Activity", "setting": "[21]", "value": 60.4, "unit": "%"},
      {"measurement": "Activity", "setting": "[22]", "value": 72.9, "unit": "%"},
      {"measurement": "IC50", "setting": "[23]", "value": 21.5, "unit": "µM"},
      {"measurement": "IC50", "setting": "[24]", "value": 17.2, "unit": "µM"},
      {"measurement": "Drug degradation", "setting": "[25]", "value": "Active"},
      {"measurement": "viability at 10 µM", "setting": "[26]", "value": 64.9, "unit": "%"},
      {"measurement": "Activity", "setting": "[27]", "value": "Non-toxic"},
      {"measurement": "Activity", "setting": "[28]", "value": "Non-toxic"},
      {"measurement": "Activity", "setting": "[29]", "value": "Non-toxic"}
    ]}
  ]
}
